Reference: article PMC5439940 (International Journal of Nanomedicine, 2017)

Columns and labels:
A549 or CoLo-357 cells = format: cell-based, human; details: for Effect of inhibitor on liposome accumulation/binding: preincubation with inhibitor, then liposomes 100 μM total lipids, 37°C
[1] = Plasma retention of liposomal MTX-DG versus intact MTX in mice; format: in vivo; details: IV
Outline: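 Female F1(CBA × C57BL/6) mice, 20–22 g, 6–8 weeks old, received 10 mg/kg free parent drug or an equivalent liposomal prodrug dose IV by tail vein (0.2 mL). Groups of n=3 were decapitated at set times and serum collected at 600×g for 10 min. Drug was measured by RP-HPLC after HClO4 deproteinisation; prodrug by RP-HPLC with UV detection at 313 nm. Both were calibrated against spiked or extracted control serum.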

[2] = tested on: ASF-LL T-cell leukemic lymphoma; test: Antitumor effect in transplanted mouse T-cell leukemic lymphoma; format: in vivo
Outline: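 A/Sn female mice aged 6 or 12 months, one experiment per age, received 10^6 ASF-LL cells SC on day 0. Groups of n=6 got IV free parent drug (10 mg/kg) or an equivalent liposomal prodrug dose in 0.2 mL PBS/1 mM EDTA, pH 7.0, on days 3, 5, 10 and 12. Controls got vehicle. Daily survival monitoring; euthanasia at >20% weight loss and/or food rejection. Mean ± SD, Student's t-test.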

Methyl-β-cyclodextrin
Cell death caused by inhibitor (A549 or CoLo-357 cells; in the range of concentrations required for the inhibitory studies): > 50%

CN(Cc1cnc2nc(N)nc(N)c2n1)c1ccc(C(=O)N[C@@H](CCC(=O)O)C(=O)O)cc1 [MTX, Methotrexate]
t1/2α and t1/2β of MTX relative to MTX-DG (times lower) [1]: approximately 4 times | Delay of palpable lymphoma appearance and tumor growth vs controls ([2]; both experiments, 10 mg/kg MTX or equivalent IV on days 3, 5, 10, 12): significant delay in palpable lymphoma appearance | Increase in the mean life span vs control group ([2]; first experiment, mice aged 6 months, 4 IV injections, days 3, 5, 10, 12): 23% | Toxicity / tolerability in old recipient mice ([2]; second experiment, mice aged 12 months, 4 IV injections): pronounced toxicity

COc1cc2c(c(OC)c1OC)-c1ccc(OC)c(=O)cc1[C@@H](NC(C)=O)CC2 [colchicine]
Effect of inhibitor on liposome accumulation/binding (A549 or CoLo-357 cells): elusive effects

CN(C)CCCN1c2ccccc2Sc2ccc(Cl)cc21 [chlorpromazine]
Effect of inhibitor on liposome accumulation/binding (A549 or CoLo-357 cells): concentration-dependent decrease in liposome accumulation

C=C1[C@@H](C)[C@H]2[C@H](Cc3ccccc3)NC(=O)[C@]23OC(=O)/C=C/[C@H](O)CCC[C@@H](C)C/C=C/[C@H]3[C@@H]1O [cytochalasin B]
Effect of inhibitor on liposome accumulation/binding (A549 or CoLo-357 cells): elusive effects

COC(=O)Nc1nc2ccc(C(=O)c3cccs3)cc2[nH]1 [nocodazole]
Effect of inhibitor on liposome accumulation/binding (A549 or CoLo-357 cells): elusive effects
